hK5 inh: kallikrein 5 (human) inhibition; recombinant hK5, fluorogenic AMC substrate cleavage; Q9Y337; 0.59% of 210,000 active; AID 873; inhibition, % at 5 µM;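 active = inhibition of 40% or more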
FXIIa inh: blocks human coagulation factor XIIa protease activity; P00748; inhibition, % at 5 µM; 0.3% of 220,000 active; purified FXIIa, Boc-QGR-AMC fluorogenic substrate, 2 h; in the data active = inhibition above about 40%
AHR activator: human AHR activation | P35869 | 2.5% of 320,000 active | activation, % at 5 µM | AHR-responsive luciferase reporter cells, luminescence | AID 2796; in the data active = activation above about 47%
FXIa inh 1536: factor XIa (human) inhibition; inhibition, % at 5 µM; P03951; purified FXIa, Boc-Glu-Ala-Arg-AMC fluorogenic substrate; 0.14% of 220,000 active;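 active = inhibition of at least 40%; inactive = inhibition below 40%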;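 also: fluorescence of freed AMC excited at 355 nm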
STAT3 activator: STAT3 signaling activation; U3A cells, IL-6 STAT3-luciferase reporter, luminescence; 100% = signal with IL-6 EC80 alone; activation (% of control), % at 5.6 µM; 0.91% of 190,000 active;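 active = activation above the screen-wide mean of compound activation plus 3 SD, cut at about 130% in these data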
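Detection: reporter luminescence signal / Assay system: STAT1-lacking human U3A cells, STAT3 luciferase reporter / Incubation: compound pre-incubation 1 h before IL-6, then 6 h stimulation at 37 °C / Control set: IL-6-only high control / Read-out: % activation relative to IL-6 control / Probe or stimulus: Interleukin-6, 33 ng/mL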
thrombin 1536: inhibitors of human thrombin. P00734. alpha-thrombin, Boc-VPR-AMC fluorogenic substrate cleavage. inhibition, % at 5 µM. 0.26% of 220,000 active. AID 1046;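 active = inhibition at or above 40%; inactive = inhibition below 40%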
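Material: human alpha-thrombin enzyme / Medium: pH 7.5 Tris (50 mM) with NaCl 150 mM, Tween 20 0.05% / Compound: single-point dosing at 5 µM, 0.2% DMSO / Incubation: enzyme reaction carried out at room temperature / Detection: AMC fluorescence, 355/460 nm / Read-out basis: percent inhibition scaled between no-compound controls and no-enzyme blanks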
Hits are given with their value; n = inactive; x = no result given. The list is not random: actives were taken first. Their share in the collection is about 3.5%.

SMILES | hK5 inh | FXIIa inh | AHR activator | FXIa inh 1536 | STAT3 activator | thrombin 1536
CC(O)CNc1nc2ccccc2n1-c1ncnc2sc3c(c12)CCC3 (stereo unspecified) | n | n | 58.7 | n | n | n
COc1ccccc1NC(=O)NC(=O)N(C(C)C)S(C)(=O)=O | n | n | 60 | n | n | n
Oc1c(Cl)cc(Cl)cc1/C=C/c1ccc2cccc(O)c2n1 | n | x | 51 | n | n | n
O=C(N/N=C/c1cccc(Br)c1)C1CC(=O)N(c2ccccc2)C1 (stereo unspecified) | x | x | n | x | x | x
CCC(=O)Nc1cc(=O)[nH]c2nc(-c3ccc(Cl)cc3)nn12 | n | n | 74.1 | n | x | n
Cn1c(=O)[nH]c(=O)c2c1nc(CN1CCOCC1)n2CCc1ccccc1 | n | n | n | n | n | n
CCOC(=O)c1cccc(C2=CC(=O)C[C@H](c3ccc(OC)c(OC)c3)C2)c1 | x | x | n | x | x | x
CCOc1ccc(N(CC(=O)Nc2ccccc2C)S(=O)(=O)c2c(C)[nH]c(=O)[nH]c2=O)cc1 | n | n | n | n | x | n
CCN(CC)c1ccc(C2Nc3cccc4cccc(c34)N2)c(O)c1 | x | x | 71 | x | n | x
Cc1ccc(/C=N/NC(=O)c2c[nH]c3ccccc23)o1 | n | n | 71.8 | n | n | n
O=C(NCc1cccs1)C1CCC(CNS(=O)(=O)c2cccc3nsnc23)CC1 (stereo unspecified) | 52 | n | n | n | n | n
CC(=O)OC(C(=O)Nc1nccs1)c1ccccc1 (stereo unspecified) | x | x | n | x | x | x
CCOC(=O)c1c(C)[nH]c(C(=O)OCc2ccc(C)cc2)c1C | x | x | 49 | x | x | x
CC(C)OCCCn1c(-c2ccc(Br)cc2)c[nH]c1=S | n | n | n | n | n | n
COc1ccc(S(=O)(=O)n2nc(OC(=O)c3ccccc3)cc2N)cc1 | 51 | n | n | n | n | n
CC1(C)CN=C(N(Cc2ccccc2)C(=O)Nc2ccccc2)S1 | n | n | n | n | n | n
Cc1cc(NC(=O)CSc2nnc(C3CC3)n2N)no1 | n | n | n | n | n | n
Cc1snc(S(=O)(=O)/C(C#N)=N/Nc2cccc(C(F)(F)F)c2)c1C#N | n | n | 98 | n | n | n
CCCCN(C(=O)NC(=O)Nc1ccccc1OC)S(C)(=O)=O | n | n | 58 | n | n | n
CCC1CCCCN1C(=O)CSc1nnc(CNC(=O)COc2ccc(Cl)cc2)o1 (stereo unspecified) | n | n | n | n | n | n
O=C1CC(c2ccccc2)n2nc(NS(=O)(=O)c3ccccc3)nc2N1 (stereo unspecified) | n | n | n | n | n | n
CC(=C/c1ccc(C(C)C)cc1)/C=N/NC(=O)CSc1ccccn1 | n | n | n | n | 134 | n
O=C(O)COc1ccccc1/C=N/NC(=O)COc1ccc(-c2ccccc2)cc1 | n | n | 68.3 | n | x | n
Cc1cc(OC(C)C(=O)NCC(O)c2ccccc2)c2c(C)cc(=O)oc2c1 (stereo unspecified) | x | x | n | x | x | x
COc1ccc(OC)c(CN2CCN(S(=O)(=O)c3ccccc3)CC2)c1 | x | x | n | x | x | x
SMILES | hK5 inh | FXIIa inh | AHR activator | FXIa inh 1536 | STAT3 activator | thrombin 1536
O=C(N/N=C/c1cc([N+](=O)[O-])ccc1O)c1c[nH]c2ccccc12 | n | n | n | n | x | n
C=CCn1c(-c2sc3nc(C)cc(C)c3c2N)n[nH]c1=S | n | n | 100.4 | n | x | n
COc1ccc(C)cc1NCc1cc(=O)oc2cc(-c3ccccc3)c(O)cc12 | n | n | 49.2 | n | n | n
CCc1ccc(C2c3[nH]c4ccccc4c3CCN2C(=O)c2cc[n+]([O-])cc2)cc1 (stereo unspecified) | 50 | n | n | n | x | n
Cc1ccccc1OCc1nc(C#N)c(N2CCCC2)o1 | n | n | n | n | n | n
CC12CCC(C(=O)N3CCN(c4ccccc4)CC3)(CC1=O)C2(C)C (stereo unspecified) | 54 | n | n | n | n | n
COc1ccc(C(=O)Cn2c(=N)n(C)c3ccccc32)cc1 | n | n | 76 | n | x | n
O=C(NCCc1nc(-c2ccccc2)cs1)c1ccc(Br)cc1 | n | n | n | n | n | n
COc1ccc(OC)c(Nc2nc(NCc3ccco3)c3ccccc3n2)c1 | x | x | 60 | x | x | x
COc1ccccc1-n1c(=O)oc2ccc(Cl)cc2c1=O | n | n | 68.2 | n | n | n
Cc1cc(-c2ccccc2)nc(N/N=C/c2ccc(O)cc2O)n1 | x | x | n | x | x | x
COc1ccccc1-c1cc2ccccc2[nH]1 | n | n | 64.1 | n | n | n
Cc1cc2nn(-c3cccc4ccccc34)nc2cc1NC(=O)c1cccs1 | n | n | 57.1 | n | n | n
Cc1ccc(-c2nc3ccccc3c(=O)n2NC(=O)c2cccs2)cc1 | n | n | 51.7 | n | n | n
CCc1nc2ccccc2c2nc3ccccc3n12 | n | n | 51.4 | n | n | n
CCOC(=O)NC(=O)c1cn(CCN(C)C)c(=O)[nH]c1=O | n | n | n | n | n | n
Oc1ccc2ccccc2c1C=Nc1ccccc1-c1nc2ccccc2[nH]1 | n | n | 65.0 | n | n | n
Cc1ccc(S(=O)(=O)CCC(=O)Nc2ccc(F)cc2)cc1 | n | n | n | n | n | n
S=c1[nH]c(-c2ccccc2)cn1/N=C/c1cccs1 | n | n | 66.6 | n | x | n
O=C(COC(=O)CNS(=O)(=O)c1ccc(Br)cc1Cl)NC1CCCC1 | x | x | n | x | x | x
O=C(c1ccccc1)N1CCN(c2ncnc3c2cnn3-c2ccccc2)CC1 | n | n | 61.4 | n | n | n
COC(=O)[C@]1(C)N[C@H](CN(C)S(=O)(=O)c2ccccc2)[C@@H]2C(=O)N(Cc3ccccc3)C(=O)[C@@H]21 | x | x | n | x | x | x
O=C(Nc1ccc(S(=O)(=O)N2CCOCC2)cc1)c1ccc2c(c1)OCO2 | n | n | n | n | x | n
N#C/C(=N\Nc1ccc(Cl)cc1)C(N)=S | n | n | 59 | n | x | n
CNC(=O)c1sc(=S)n(-c2ccc(OC)cc2)c1N | n | n | n | n | n | n
SMILES | hK5 inh | FXIIa inh | AHR activator | FXIa inh 1536 | STAT3 activator | thrombin 1536
CC(=O)NNc1cc(C)nc(N)n1 | n | n | n | n | x | n
Cc1cc(C)cc(NCc2cc(=O)oc3cc(C)c(O)cc23)c1 | x | x | n | x | x | x
CCc1ccc(C(C(=O)NC2CCCCC2)N(C(=O)c2csnn2)C2CC2)cc1 (stereo unspecified) | x | x | n | x | x | x
CC(=O)c1ccccc1OC(=O)CCN1C(=O)c2ccccc2C1=O | n | n | n | n | n | n
Cc1cnc(NC(=O)c2sc3ccccc3c2Cl)s1 | n | n | n | n | n | n
CC1CCCN(C(=O)c2ccc3c(c2)OCO3)C1 (stereo unspecified) | x | x | n | x | x | x
CCCn1ncc(CN2CCC(n3nccc3NC(=O)CCc3ccccc3)CC2)c1C | x | x | n | x | x | x
CCOc1ccc(OCC)c(NC(=O)CN(c2ccc(C)cc2)S(=O)(=O)c2c(C)noc2C)c1 | n | n | 62 | n | n | n
